In the library only some 3.8% were active in any assay of this set; here they are far more common.
KCNQ1 block = inhibitors of human KCNQ1 channel, primary screen, cell-based, thallium flux, high-throughput. B-score at 10 µM. actives 1.3% (n = 310,000). CHO-K1 KCNQ1, FluxOR thallium flux fluorescence; hits give high values;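 active = compounds whose thallium flux B-score, printed positive for inhibition, exceeds three library SD while starting fluorescence stays within three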;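 note: channel opened by potassium depolarization with thallium stimulus after 20 min compound exposure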
hERG rescue = hERG rescue from dofetilide block, primary screen, cell-based, CHO-hERG, FluxOR thallium flux, dofetilide IC70 | actives 0.51% (n = 310,000) | activation (rescue from dofetilide block), less the hit threshold, % at 10 µM | AID 1511, 2009 | Voltage-gated inwardly rectifying potassium channel KCNH2 (Homo sapiens), Q12809 | dofetilide IC70 present;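 active = activation above the mean of controls blocked by dofetilide plus 5 SD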;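 note: thallium influx through hERG after potassium depolarization seen as dye fluorescence rise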
KCNK9 inh = KCNK9 potassium channel inhibitors, primary screen, HEK293 cells, thallium flux; B-score at 10 µM; actives 1.2% (n = 310,000); Potassium channel subfamily K member 9 (Homo sapiens), Q9NPC2; FluxOR thallium flux fluorescence; hits give low values;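 active = ratio B-score over 3 SD below the library mean, with starting fluorescence within 5 SD of its mean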;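 note: negative B-score means less thallium flux so channel inhibition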
KCNK3 block = human KCNK3 channel inhibitors, primary screen, CHO cells, FluxOR thallium flux, B-score. FluxOR fluorescence; hits give low values. B-score at 10 µM. actives 0.84% (n = 340,000). AID 602410, 2012;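 active = B-score under library mean minus 4 SD, starting fluorescence ratio at most library mean plus 5 SD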;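 note: more negative B-score means stronger inhibition of thallium flux through KCNK3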
Target sequence (O14649 whole entry, looked up): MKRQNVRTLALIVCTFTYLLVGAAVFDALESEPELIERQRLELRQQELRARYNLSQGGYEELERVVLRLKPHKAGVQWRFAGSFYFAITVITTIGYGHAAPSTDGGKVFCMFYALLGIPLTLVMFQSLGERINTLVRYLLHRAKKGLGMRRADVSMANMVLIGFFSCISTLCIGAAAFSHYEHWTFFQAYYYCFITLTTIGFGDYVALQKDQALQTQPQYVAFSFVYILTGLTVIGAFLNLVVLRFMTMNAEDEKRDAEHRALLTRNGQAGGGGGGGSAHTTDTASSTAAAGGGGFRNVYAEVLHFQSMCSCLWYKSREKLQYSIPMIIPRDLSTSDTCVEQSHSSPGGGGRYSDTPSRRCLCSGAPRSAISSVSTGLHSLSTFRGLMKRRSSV
KCNQ1 act = potentiators or activators of KCNQ1 channel, primary screen, cell-based, thallium flux, high-throughput; actives 0.35% (n = 310,000); B-score at 10 µM; Potassium voltage-gated channel subfamily KQT member 1 (Homo sapiens), P51787; CHO-K1 KCNQ1, thallium flux FluxOR fluorescence; hits give high values; AID 2648, 2010;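 active = fluorescence ratio B-score, a plate-corrected score, at least three library SD, with initial intensity B-score within 5 SD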
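assay system = KCNQ1-transfected CHO-K1 cells | medium = assay buffer with matched DMSO | probe or stimulus = depolarizing K+/Tl+ stimulus, K2SO4 and Tl2SO4 each 12.5 mM in 5x stock | dosing = single dose | incubation = dye 90 min, compound 20 min, room temperature | detection = kinetic FluxOR fluorescence, 10 s baseline plus 110 s post-stimulus | evaluation = ratio B score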
Kir21 block = inhibitors of mouse Kir2.1 inward-rectifier potassium channel; HEK293-Kir2.1, FluxOR thallium flux fluorescence; hits give low values; actives 0.85% (n = 310,000); AID 1672, 2009; Inward rectifier potassium channel 2 (Mus musculus), P35561; B-score at 10 µM;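 active = fluorescence ratio B-score at or below minus 3 SD of library scores, with starting-brightness B-score within 2 SD, cut at about -4.2 in these data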;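 note: channel flux triggered by added potassium and thallium sulfate stimulus; B-score of peak minus minimum fluorescence over baseline after thallium stimulus; more negative B-score means stronger Kir2.1 block with less thallium influx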
* hit, by the source's call; i = inactive; x = not tested or not shown.

SMILES	KCNQ1 block	hERG rescue	KCNK9 inh	KCNK3 block	KCNQ1 act	Kir21 block
CN(c1cccc(NC(=O)CN(c2ccc(Cl)c(Cl)c2)S(=O)(=O)c2ccccc2)c1)S(C)(=O)=O	i	-14	i	i	i	-1.2
CC(=O)[C@]1(O)Cc2c(O)c3c(c(O)c2[C@@H](O[C@H]2C[C@H](N)[C@H](O)[C@H](C)O2)C1)C(=O)c1ccccc1C3=O	21*	-49	i	x	i	-12
CCc1nc2ccccc2c(C(=O)OCC(=O)Nc2cccc(S(=O)(=O)N3CCOCC3)c2)c1C	i	-12	i	-9*	i	0.9
CCCSc1nsc(NC(=O)CC)n1	i	-4	i	i	i	-2
COc1cc(OC)c(NS(=O)(=O)c2cc(Br)cnc2N)cc1Cl	i	-6	i	i	i	-5.8*
c1ccc(Nc2ncnc3c2oc2ccccc23)cc1	i	-6	i	i	i	-0.38
NC(=S)N=Nc1c(O)n(Cc2ccc(Br)cc2)c2ccccc12	i	15*	i	i	i	-1.9
NC1=NC[C@H](Cc2ccccc2)N1CCCCC1CCCCC1	i	-25	i	i	i	-5.8*
CCCCCn1c(N2CCN(Cc3ccccc3)CC2)nc2c1c(=O)[nH]c(=O)n2C	i	-15	i	i	i	2
COc1ccc(NC(=S)NC(NC(=O)C(C)C)C(Cl)(Cl)Cl)c([N+](=O)[O-])c1 (stereo unspecified)	i	-9	i	i	i	0.33
O=C(Nc1cccc(NC(=O)c2cccs2)c1)c1ccco1	i	-13	-6.6*	i	i	-0.56
COc1ccc(C(=O)Nc2cccc(OC(=O)c3ccc(C)c(C)c3)c2)cc1	6*	-17	i	i	i	1.2
Cc1cccn2c(=O)c3cc(C(=O)NC4CCCCC4)c(=N)n(Cc4ccccc4)c3nc12	7*	-15	i	i	i	1.1
CCCN1C2CCCC1CC(NC(=O)c1ccccc1OC)C2 (stereo unspecified)	8*	-5	i	i	i	-0.49
CC(CNC(=O)CN1C(=O)C(=O)N(C2CCCC2)C1=O)c1ccccc1 (stereo unspecified)	x	x	x	i	x	x
O=C(CCN1CCc2ccccc2C(c2ccccc2)C1)c1ccc2c(c1)OCCO2 (stereo unspecified)	11*	-31	i	i	i	0.06
CCOc1c(OC(C)=O)ccc(/C=C2\N=C(SCC)SC2=O)c1[N+](=O)[O-]	9*	-25	i	i	i	2
C=CCn1c(SCc2c(C)noc2C)nc2ccccc2c1=O	i	-12	i	i	i	0
CC(C)CC(COCc1ccc(C(F)(F)F)cc1)N1CCN(C(=O)c2ccc(C(F)(F)F)cc2)CCC1=O (stereo unspecified)	i	-4	-7.1*	i	i	0.14
Cc1cc(C)n(C(=O)CNC(=O)c2ccco2)n1	i	-7	i	i	i	0.87
CC(OC(=O)CN1C(=O)c2ccccc2C1=O)C(=O)NC1CCCCC1C (stereo unspecified)	i	-7	i	i	i	-0.79
C/C=C(\C)CN1CCC(n2nccc2NC(=O)CCCc2ccccc2)CC1	i	-2	i	i	i	0
COc1cccc(NC(=O)N2CCCC2C(=O)Nc2cc(C)ccc2OC)c1 (stereo unspecified)	i	-7	i	i	i	-1.6
O=S(=O)(Cc1ccccc1Cl)N1CCCC1	i	-12	i	i	i	-2.6
COc1ccc(CCNc2nc(-c3ccncc3)cs2)cc1OC	i	-9	i	i	i	-4
SMILES	KCNQ1 block	hERG rescue	KCNK9 inh	KCNK3 block	KCNQ1 act	Kir21 block
O=C(O)c1cc(-c2ccc(-c3c(-c4ccc5c(c4)OCO5)noc3-c3ccsc3)cc2)nc2ccccc12	i	-14	i	i	i	1.7
CCN1CCN(CCNC(=O)c2ccc3c(c2)N(Cc2ccc(F)cc2)C(=O)/C(=C/c2ccccc2)S3)CC1	10*	-28	i	i	i	0.88
Cc1cccc2nc(-c3cccnc3)c(Nc3ccccc3)n12	i	0	i	i	i	-1.2
O=C(CN1C(=O)c2cccnc2Oc2ccc(Cl)cc21)Nc1ccccc1F	i	-8	-6.8*	i	i	1.5
CC(C)(C)C(=O)Nc1ccc(NC(=O)C(C)(C)C)cc1	i	-14	i	i	i	-0.4
COc1ccc2oc(C(=O)OCC(=O)Nc3ccccc3)c(C)c2c1	i	-9	i	i	i	-0.2
Cc1nc(N2CCCCC2)c2c(-c3cccs3)csc2n1	i	-22	-7.3*	i	i	-0.3
CCOC(=O)C1CCCN(C(=O)c2ccc3c(c2)N(C)C(=O)/C(=C/c2ccccc2Cl)S3)C1 (stereo unspecified)	i	-10	i	i	i	-1.3
Cc1ccc(S(=O)(=O)NC(=O)COc2ccccc2)cc1	i	-8	i	i	i	0.59
COc1ccc(C(c2nnnn2C(C)(C)C)N2CCN(c3nc4ccccc4s3)CC2)cc1 (stereo unspecified)	i	-10	-7.1*	i	i	0.13
CCCC(C(=O)NC(C)(C)C)N(Cc1ccccc1Cl)C(=O)c1snc(C(N)=O)c1N (stereo unspecified)	7*	-12	i	i	i	-1.6
CCN(CC)CCNC(=S)Nc1ccc2nc(N3CCN(C)CC3)cc(C)c2c1	i	-6	i	i	i	-0.02
CC(NC(=O)COC(=O)[C@@H]1CCCN1S(=O)(=O)c1ccccc1F)C12CC3CC(CC(C3)C1)C2 (stereo partly specified)	i	-11	-6.8*	i	i	0.05
O=C(CN1CCN(c2cccc(C(F)(F)F)c2)CC1)N(C1CCCC1)C1CCS(=O)(=O)C1 (stereo unspecified)	x	x	x	-8.7*	x	x
CCN1CCCC1CNC(=O)c1ccc2c(c1)NC(=O)/C(=C\c1ccc(C)cc1)S2 (stereo unspecified)	11*	-22	i	i	i	-2.8
CCc1ccc(OCc2ccc(C(=O)O)o2)cc1	i	5.2*	i	i	i	-0.99
Cn1ncc(Cl)c1C(=O)N1CCN(c2ccccc2)CC1	i	-16	i	i	i	-1.2
CCC(C(=O)OC(C)C(=O)Nc1ccc(Cl)cn1)c1ccccc1 (stereo unspecified)	i	-7	i	i	i	-5.8*
Cc1ccc(C(=O)NCC2CCCO2)cc1[N+](=O)[O-] (stereo unspecified)	i	4.7*	i	i	i	1.2
CCC(C(=O)O)n1cnc2scc(-c3ccc(C)c(C)c3)c2c1=O (stereo unspecified)	i	-1	i	i	i	1.6

Bioassay records deposited in PubChem by Johns Hopkins Ion Channel Center.
